Results from publication PMC5384256 (Bioconjugate chemistry, 2015).
Values joined by “and” are separate entries in the source; they are usually repeats but may differ in a detail not shown here. Equal entries are not always repeated. Where no end group is shown, it is not given here. Cy5.5 = Cy5.5 fluorophore

How the values were obtained:
dysplastic polyps = conditions: FITC-labeled, topical application, patients; cited from earlier work
HER2 on HT29 cells [1] = assay: Confocal fluorescence microscopy, HT29 cells; assay type: cell-based, Human; conditions: peptides 5 μM, 30 min, 4 °C
How it was run: (§1)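 Cells were cultured at 37 °C, 5% CO2 with 10% FBS and 1% pen/strep: HT29 in McCoy's, SW480 in DMEM. After a PBS wash, cells got 5 μM Cy5.5-labeled test or control peptide for 30 min at 4 °C, were washed 3×, fixed in ice-cold 4% PFA for 10 min and mounted with DAPI. Imaging used Cy5.5 and DAPI filters. Intensities were quantified from 3 independent images.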

HER2 on SW480 cells = assay: Confocal fluorescence microscopy, SW480 cells; assay type: cell-based, Human; conditions: peptides 5 μM, 30 min, 4 °C
How it was run: as §1

HER2 on HT29 cells [2] = assay: siRNA knockdown of HER2, HT29 cells; assay type: cell-based, Human; conditions: HT29 siCL vs siHER2; confocal; average of 3 images
How it was run: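 HT29 cells were seeded at 30% confluence in McCoy's 5A with 10% FBS and no antibiotics. Next day they were transfected with HER2-targeting siRNA or a nontargeting pool, and knockdown was confirmed by Western blot. Cy5.5-labeled test peptide and AF488 anti-HER2 binding were imaged confocally, with intensities quantified from 3 independent images.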

HER2 on HT29 cells [3] = assay: Co-localization of peptide and anti-HER2 antibody binding, HT29 cells; assay type: cell-based, Human; conditions: KSP*-Cy5.5 5 μM, 1 h, 4 °C, then anti-HER2 and AF488 secondary
How it was run: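 HT29 cells got 5 μM Cy5.5-labeled test peptide first (1 h, 4 °C), at under 10 μM to limit interference with antibody binding. Cells were washed, fixed in 4% PFA for 5 min, then stained with primary anti-HER2 and AF488 secondary. Co-localization was scored as Pearson's correlation coefficient.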

HER2 on HT29 cells [4] = assay: Apparent association time constant by flow cytometry; assay type: binding, Human; conditions: 5 μM KSP*-Cy5.5, 4 °C, 0-60 min, from k = 0.14 min^−1
[5] = tested on: HER2 in colonic adenomas of CPC;Apc mice; assay: In vivo NIR endoscopic imaging of mouse colonic dysplasia, topical peptide; conditions: topical 100 μM, 1.5 mL
How it was run: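 Cy5.5-labeled peptides, 100 μM in 1.5 mL, were delivered into the colon through the endoscope instrument channel and left 5 min. The colon was rinsed 3× with tap water before NIR imaging with a small animal endoscope. Imaging was repeated 2–3 days later with the control peptide. Target-to-background ratios came from mean ROI intensities.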

[6] = tested on: HER2 in colonic adenomas of CPC;Apc mice; assay: In vivo NIR endoscopic imaging of mouse colonic dysplasia, systemic peptide; conditions: n = 4, i.v. tail vein, 200 μL of 300 μM
How it was run: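 Isoflurane-anaesthetized CPC;Apc mice received 200 μL of 300 μM Cy5.5-labeled test peptide via tail vein. NIR endoscopy was done before injection for baseline, then after injection until maximum signal. The adenoma-to-normal intensity ratio came from regions of interest at each time point.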

[7] = tested on: HER2 overexpressed by mouse colonic dysplasia; assay: Peptide immunofluorescence on mouse colonic adenoma sections; conditions: 2 μM, 10 min, RT, confocal
How it was run: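 Serial 5-μm sections of formalin-fixed mouse colonic adenoma were incubated with 2 μM Cy5.5-labeled test or control peptide for 10 min at RT. Sections were washed 3× with PBS and mounted with DAPI for confocal imaging. Adjacent sections were H&E stained.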

[8] = tested on: HER2 overexpressed by human proximal colonic neoplasia; assay: Peptide immunofluorescence on FFPE human proximal colon specimens; conditions: KSP*-Cy5.5 5 μM, 10 min, RT
How it was run: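 FFPE 5-μm sections were deparaffinized, then antigen-retrieved in 10 mM sodium citrate, 0.05% Tween, pH 6.0, at boiling then sub-boiling for 15 min. They were blocked with protein serum for 15 min at RT and stained with 5 μM Cy5.5-labeled test peptide for 10 min at RT. After PBS washes, anti-HER2 was applied overnight at 4 °C. Mean intensity was read from three 20×20 μm² epithelial boxes per image, avoiding saturated regions. Analysis used log2 transform if needed, one-way ANOVA with Tukey comparisons, and Pearson's coefficient for co-localization.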

p-HER2 = assay: Western blot p-HER2, SKBR3 cells; assay type: cell-based, Human; conditions: 48 h
How it was run: (§2)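 SKBR3 cells (McCoy's) in 6-well plates at ~60% confluence got unlabeled test peptide at 5 or 100 μM. A tyrosine kinase inhibitor positive control was used at 1–1000 nM, alongside 1% DMSO and untreated controls. Cells were harvested at 48 h for Western blot. Antibodies covered total HER2, AKT and ERK1/2, phospho-HER2 (Tyr1248), phospho-AKT (pS473), phospho-ERK1/2 and tubulin.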

p-AKT = assay: Western blot p-AKT, SKBR3 cells; assay type: cell-based, Human; conditions: 48 h
How it was run: as §2

p-ERK = assay: Western blot p-ERK, SKBR3 cells; assay type: cell-based, Human; conditions: 48 h
How it was run: as §2

Flo1-HER2 cells = assay: Confocal microscopy of FITC-labeled lead peptides with Flo1-HER2 cells; assay type: cell-based; conditions: 10 μM, 4 °C, 1 h, quadruplicate, data log base 2
How it was run: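 Flo1-HER2 cells (DMEM + G418) and Q-hTERT control cells (Keratinocyte-SFM), ~7500 cells on coverslips, were grown to ~70% confluence and washed with cold PBS. They got 10 μM FITC-labeled peptide for 1 h at 4 °C, were washed 3×, fixed in ice-cold 4% PFA for 10 min and mounted with DAPI. Confocal imaging used a 63× oil objective, in quadruplicate.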

[9] = biological target: Human epidermal growth factor receptor 2 (HER2), endogenous on human cells and tissue (human, UniProt P04626 23-1255); assay: flow cytometry on cells
[10] = human proximal colon FFPE, n = 30, mean ± sem
[11] = lapatinib 1, 25, 100, 1000 nM, concentration dependent

With VRPMPLQ as the molecule, how does the “Binding in vivo on dysplastic polyps” value (dysplastic polyps) read?
Its value is “specific binding was validated”.

For KSPNPRF [KSP*-Cy5.5], which “Binding to cell surface” value (HER2 on HT29 cells [1]) is on record?
Its value is “binds to the surface”.

What about the “Binding to cell surface” value (HER2 on SW480 cells) of the same molecule?
Its value is “binds to the surface”.

What about the “Binding to siCL treated control cells compared to siHER2 knockdown cells” value (HER2 on HT29 cells [2]) of the same molecule?
Its value is “significantly greater”.

And the “Co-localization with anti-HER2-AF488, Pearson's coefficient” value (HER2 on HT29 cells [3])?
The value was 0.74.

What about the “Apparent association time constant, as time” value (HER2 on HT29 cells [4]) of the same molecule?
Its value is 7.1 min and 7.14 min.

What about the “NIR fluorescence at flat adenoma” value [5] of the same molecule?
The value was “increased intensity with visible crypt-like structures”.

And the “NIR fluorescence at polypoid adenoma” value [5]?
Its value is “increased intensity”.

And the “Time of peak T/B ratio (mean intensity)” value [6]?
Its value is 100 min.

What about the “Staining of normal colon” value [7] of the same molecule?
The value was “Minimal staining”.

And the “Co-localization with anti-HER2-AF488, Pearson's correlation coefficient” value ([8]; human colonic dysplasia, then anti-HER2)?
The value was 0.50.

And the “Mean fluorescence intensity, hyperplastic polyps” value ([8]; human proximal colon FFPE, n = 12, mean ± sem)?
The value was 0.12 ± 0.08.

What about the “Mean fluorescence intensity, sessile serrated adenomas” value ([8]; human proximal colon FFPE, n = 13, mean ± sem) of the same molecule?
Its value is 6.07 ± 0.73.

What about the “Mean fluorescence intensity, normal” value [8, 10] of the same molecule?
Its value is 2.72 ± 0.31.

What about the “Mean fluorescence intensity, sporadic adenomas” value [8, 10] of the same molecule?
The value was 11.9 ± 0.61.

Which results are given for KSPNPRF [KSP*]?
Apparent association time constant, as time (HER2 on HT29 cells [4]): 7.1 min; Phosphorylation of HER2 (p-HER2) (p-HER2; KSP* 5 and 100 μM, Tyr1248): no change; Phosphorylation of AKT (p-AKT) (p-AKT; KSP* 5 and 100 μM, pS473): no change; Phosphorylation of ERK (p-ERK) (p-ERK; KSP* 5 and 100 μM): no change

Which results are given for PPSNFKR [PPS*-Cy5.5]?
Binding to cell surface (HER2 on HT29 cells [1]): minimal binding; Binding to cell surface (HER2 on SW480 cells): minimal binding; NIR fluorescence at flat adenoma [5]: minimal signal; NIR fluorescence at polypoid adenoma [5]: minimal signal; Staining of normal colon [7]: Minimal staining

With KSPNPRF as the molecule, how does the “Mean fluorescence intensity (rank among top 5 peptides)” value (Flo1-HER2 cells) read?
Its value is “highest mean fluorescence intensity”.

With `CS(=O)(=O)CCNCc1ccc(-c2ccc3ncnc(Nc4ccc(OCc5cccc(F)c5)c(Cl)c4)c3c2)o1` [lapatinib, reference compound] as the molecule, how does the “Expression of p-HER2” value (p-HER2; [11]) read?
The value was “reduced expression”.

And the “Expression of p-AKT” value (p-AKT; [11])?
Its value is “reduced expression”.

And the “Expression of p-ERK” value (p-ERK; [11])?
Its value is “reduced expression”.

Which Kd [9] does the source give for KSPNPRFGGGSK(Cy5.5)-NH2 [KSP*-Cy5.5 (KSPNPRF peptide labeled with Cy5.5 via a GGGSK linker)] here?
The Kd was 21 nM.
